Measured values published in PMC3911823 (The FEBS journal, 2011).
Numbering of substitutions follows the chain as printed. Entries after “also recorded” stand apart in the source; their conditions may differ.

Tests used:
[1] = target: T1, P450 2B4 H172Q (Oryctolagus cuniculus, UniProt P00178, H172Q); assay: Inhibition of 7-EFC O-deethylation by imidazole inhibitors; format: biochemical, rabbit (Oryctolagus cuniculus)
T1 sequence (P00178 with tags, fused parts or gaps H172Q limits assumed): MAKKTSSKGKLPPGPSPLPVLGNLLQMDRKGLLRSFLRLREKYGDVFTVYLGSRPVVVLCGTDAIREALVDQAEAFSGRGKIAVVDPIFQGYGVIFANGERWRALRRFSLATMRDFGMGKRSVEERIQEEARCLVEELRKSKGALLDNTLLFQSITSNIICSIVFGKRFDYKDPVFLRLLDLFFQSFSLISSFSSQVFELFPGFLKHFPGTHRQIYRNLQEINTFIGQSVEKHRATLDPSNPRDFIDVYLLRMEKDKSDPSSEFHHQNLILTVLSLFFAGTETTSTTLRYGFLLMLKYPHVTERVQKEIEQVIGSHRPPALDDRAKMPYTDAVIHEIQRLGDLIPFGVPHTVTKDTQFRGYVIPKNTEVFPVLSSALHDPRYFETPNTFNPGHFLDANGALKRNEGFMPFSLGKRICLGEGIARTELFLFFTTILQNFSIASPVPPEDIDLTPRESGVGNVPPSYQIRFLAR

[2] = target: T2, P450 2B4 E474D (Oryctolagus cuniculus, UniProt P00178, E474D); assay: as above; format: biochemical, rabbit (Oryctolagus cuniculus)
T2 sequence (P00178 with tags, fused parts or gaps E474D limits assumed): T1 sequence (P00178 with tags, fused parts or gaps H172Q limits assumed) with Q153H, E455D

[3] = target: T3, P450 2B4 L437A (Oryctolagus cuniculus, UniProt P00178, L437A); assay: Spectral binding titration of imidazole ligands; design: species or system rabbit (Oryctolagus cuniculus); conditions: 2B4 L437A versus wild type
T3 sequence (P00178 with tags, fused parts or gaps L437A limits assumed): T1 sequence (P00178 with tags, fused parts or gaps H172Q limits assumed) with Q153H, L418A
In short: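 Protein was the His-tagged 2B4dH construct (single mutants or wild type), expressed in TOPP3 cells and Ni-NTA purified. Spectra 350–700 nm recorded after serial 5 μl additions of 100 μM 4-CPI or bifonazole. Ks came from a tight-binding equation fit, and the 4-CPI/bifonazole Ks ratio was calculated.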

[4] = target: T4, P450 2B4 H172A (Oryctolagus cuniculus, UniProt P00178, H172A); format: biochemical, rabbit (Oryctolagus cuniculus)
T4 sequence (P00178 with tags, fused parts or gaps H172A limits assumed): T1 sequence (P00178 with tags, fused parts or gaps H172Q limits assumed) with Q153A

[5] = target: T3, P450 2B4 L437A; format: biochemical, rabbit (Oryctolagus cuniculus)
[6] = target: T5, P450 2B4 H172F (Oryctolagus cuniculus, UniProt P00178, H172F)
T5 sequence (P00178 with tags, fused parts or gaps H172F limits assumed): T1 sequence (P00178 with tags, fused parts or gaps H172Q limits assumed) with Q153F

SMILES | IC50 [1] | Ratio 4-CPI IC50/Bifonazole IC50 ([1]; 2B4 H172Q, 50 μM 7-EFC as substrate) | IC50 [2] | Ratio 4-CPI IC50/Bifonazole IC50 ([2]; 2B4 E474D, 50 μM 7-EFC as substrate) | Ks (spectral dissociation constant) higher than wild type [3] | change in the ratio of 4-CPI Ks to bifonazole Ks [3] | decrease (change) in kcat versus wild type [4] | kcat [4] | kcat/S50 [4] | S50 ([4]; Hill equation) | kcat [5] | kcat/S50 [5] | substrate turnover (activity) [5] | kcat [6] | kcat/S50 [6] | substrate turnover (activity) [6]
Clc1ccc(-c2c[nH]cn2)cc1 [4-CPI, 4-(4-chlorophenyl)imidazole] | 220 nM | 0.29 | 240 nM | 0.39 | ~ 50 times | greater than 9 fold | – | – | – | – | – | – | – | – | – | –
O=c1ccc2nc3ccc(OCc4ccccc4)cc3oc-2c1 [7-BR, 7-benzyloxyresorufin] | – | – | – | – | – | – | ~ 19 fold | 0.0067 ± 0.0017 s⁻¹ | 0.08 | 5.0 ± 0.8 µM | 0 s⁻¹ | 0 | did not turn over; also recorded: no activity | 0 s⁻¹ | 0 | inactive
